Test results as given in ChEMBL document CHEMBL1157664, “Aminopyridinecarboxamide-based inhibitors: Structure-activity relationship” (Bioorg Med Chem, 2010).

Experiments:
[1] = molecular target: T1, Inhibitor of nuclear factor kappa-B kinase subunit beta (Homo sapiens, UniProt O14920); assay: Inhibition of human recombinant IKK2-mediated transfer of [gamma33P]ATP to biotinylated IkappaBalpha after 30 mins by scintillation counting
T1 sequence (O14920 whole entry): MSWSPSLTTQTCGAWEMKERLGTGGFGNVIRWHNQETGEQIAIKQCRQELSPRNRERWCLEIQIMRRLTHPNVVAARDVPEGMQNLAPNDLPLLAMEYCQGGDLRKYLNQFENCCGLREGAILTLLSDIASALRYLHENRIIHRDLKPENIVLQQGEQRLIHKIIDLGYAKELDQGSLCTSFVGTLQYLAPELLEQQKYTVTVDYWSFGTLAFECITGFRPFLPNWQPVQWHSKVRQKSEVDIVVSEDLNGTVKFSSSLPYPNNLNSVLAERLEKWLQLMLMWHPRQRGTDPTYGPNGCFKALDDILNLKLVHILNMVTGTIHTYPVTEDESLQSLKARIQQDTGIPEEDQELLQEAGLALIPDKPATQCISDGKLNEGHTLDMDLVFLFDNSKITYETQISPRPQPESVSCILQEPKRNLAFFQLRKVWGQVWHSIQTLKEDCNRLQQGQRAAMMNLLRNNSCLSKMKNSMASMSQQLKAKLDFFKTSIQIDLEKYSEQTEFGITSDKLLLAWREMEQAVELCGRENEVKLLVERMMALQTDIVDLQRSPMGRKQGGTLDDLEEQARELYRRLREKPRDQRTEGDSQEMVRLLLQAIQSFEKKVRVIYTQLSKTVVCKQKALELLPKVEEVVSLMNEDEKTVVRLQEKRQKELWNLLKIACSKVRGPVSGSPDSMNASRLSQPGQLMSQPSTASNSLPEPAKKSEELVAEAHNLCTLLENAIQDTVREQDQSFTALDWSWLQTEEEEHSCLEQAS
Outline: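 Recombinant human IKK-2 enzyme (46 nM/rxn, 200 ng/rxn). Substrate 5 µM biotinylated IκBα peptide (residues spanning Ser32/Ser36) with 1 µM ATP plus 0.1 µCi [γ-33P]ATP. Buffer 25 mM Hepes pH 7.6 with 1 mM DTT, 2 mM MgCl2, 2 mM MnCl2, 10 mM NaF. Incubated 30 min at 25 °C, stopped with AG1X8 resin in formate buffer pH 3. Supernatant ³³P read by scintillation counting.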

[2] = Antiinflammatory activity in human synovial fibroblasts assessed as inhibition of IL-1-beta-stimulated IL8 production treated 1 hr before IL1-beta challenge measured after 18 hrs by ELISA; format: functional
Outline: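 Rheumatoid arthritis patient synovial fibroblasts seeded at 1.5 × 10^4 cells/well in DMEM + 15% FBS and left to attach overnight. Medium then changed to DMEM + 1% FBS. Cells pretreated 1 h with increasing compound concentrations (0.2% Me2SO final), then stimulated 18 h with 1 ng/mL IL-1β. Secreted IL-8 measured by ELISA against standard curves (4-parameter logistic). Cytotoxicity checked by Alamar Blue.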

SMILES	IC50 [1] [nM]	IC50 [2] [nM]
NC(=O)c1nn(-c2ccc3c(c2)OCO3)c2c1CCc1ccc(NC(=O)c3nc(N4CCOCC4)ccc3Cl)cc1-2	612	> 100000
NC(=O)c1nn(-c2ccc3c(c2)OCO3)c2c1CCc1ccc(NC(=O)c3cccnc3N)cc1-2	1340	–
NC(=O)c1nn(-c2ccc3c(c2)OCO3)c2c1CCc1ccc(NC(=O)c3cccnc3N3CCOCC3)cc1-2	5910	–
NC(=O)c1nn(-c2ccc(F)cc2)c2c1CCc1ccc(NC(=O)c3cc(N4CCOCC4)ncc3Cl)cc1-2	146	2140
C[C@@H]1CN(c2cc(C(=O)Nc3ccc4c(c3)-c3c(c(C(N)=O)nn3-c3ccc(F)cc3)CC4)c(Cl)cn2)C[C@H](C)N1C	98	5500
NC(=O)c1nn(-c2ccc(F)cc2)c2c1CCc1ccc(NC(=O)c3cccnc3N3CCOCC3)cc1-2	14200	–
CNc1ncccc1C(=O)Nc1ccc2c(c1)-c1c(c(C(N)=O)nn1-c1ccc(F)cc1)CC2	3210	–
CN1CCN(c2ccc(Cl)c(C(=O)Nc3ccc4c(c3)-c3c(c(C(N)=O)nn3-c3ccc(F)cc3)CC4)n2)CC1	348	4830
CN1CCN(c2ccc(Cl)c(C(=O)Nc3ccc4c(c3)-c3c(c(C(N)=O)nn3-c3ccc5c(c3)OCO5)CC4)n2)CC1	297	4420
NC(=O)c1nn(-c2ccc(F)cc2)c2c1CCc1ccc(NC(=O)c3nc(N4CCOCC4)ccc3Cl)cc1-2	1250	3040
NC(=O)c1nn(-c2ccc(F)cc2)c2c1CCc1ccc(NC(=O)c3ccnc(N4CCOCC4)c3)cc1-2	589	> 5000
CC(C)N1CCN(c2cc(C(=O)Nc3ccc4c(c3)-c3c(c(C(N)=O)nn3-c3ccc(F)cc3)CC4)c(Cl)cn2)CC1	107	1490
CNc1ncccc1C(=O)Nc1ccc2c(c1)-c1c(c(C(N)=O)nn1-c1ccc3c(c1)OCO3)CC2	210	3370
CNc1ccc(Cl)c(C(=O)Nc2ccc3c(c2)-c2c(c(C(N)=O)nn2-c2ccc4c(c2)OCO4)CC3)n1	477	5740
NC(=O)c1nn(-c2ccc(F)cc2)c2c1CCc1ccc(NC(=O)c3cccnc3N)cc1-2	2320	–
CN1CCN(c2cc(C(=O)Nc3ccc4c(c3)-c3c(c(C(N)=O)nn3-c3ccc(F)cc3)CC4)ccn2)CC1	125	> 5000
CN1CCN(c2ncccc2C(=O)Nc2ccc3c(c2)-c2c(c(C(N)=O)nn2-c2ccc4c(c2)OCO4)CC3)CC1	17300	–
NC(=O)c1nn(-c2ccc3c(c2)OCO3)c2c1CCc1ccc(NC(=O)c3cc(N4CCOCC4)ncc3Cl)cc1-2	90	849
CN1CCN(c2ncccc2C(=O)Nc2ccc3c(c2)-c2c(c(C(N)=O)nn2-c2ccc(F)cc2)CC3)CC1	16200	–

These reach a lower IC50 [1]. Values come first.

IC50 [1] [nM]	SMILES	IC50 [2] [nM]
54	C[C@@H]1CN(c2cc(C(=O)Nc3ccc4c(c3)-c3c(c(C(N)=O)nn3-c3ccc(F)cc3)CC4)c(Cl)cn2)CCN1	3980
27	NC(=O)c1nn(-c2ccc(F)cc2)c2c1CCc1ccc(NC(=O)c3cc(N4CCCNCC4)ncc3Cl)cc1-2	1940
47	NC(=O)c1nn(-c2ccc(F)cc2)c2c1CCc1ccc(NC(=O)c3cccnc3Cl)cc1-2	12000
59	COCCN1CCN(c2cc(C(=O)Nc3ccc4c(c3)-c3c(c(C(N)=O)nn3-c3ccc(F)cc3)CC4)c(Cl)cn2)CC1	1020
34	NC(=O)c1nn(-c2ccc3c(c2)OCO3)c2c1CCc1ccc(NC(=O)c3cccnc3Cl)cc1-2	5000
48	C[C@@H]1CN(c2cc(C(=O)Nc3ccc4c(c3)-c3c(c(C(N)=O)nn3-c3ccc(F)cc3)CC4)c(Cl)cn2)CCN1C	2180
33	CN1CCN(c2cc(C(=O)Nc3ccc4c(c3)-c3c(c(C(N)=O)nn3-c3ccc5c(c3)OCO5)CC4)c(Cl)cn2)CC1	630
19	CN(C)CCN(C)c1cc(C(=O)Nc2ccc3c(c2)-c2c(c(C(N)=O)nn2-c2ccc(F)cc2)CC3)c(Cl)cn1	4180
51	C[C@H]1CN(c2cc(C(=O)Nc3ccc4c(c3)-c3c(c(C(N)=O)nn3-c3ccc(F)cc3)CC4)c(Cl)cn2)CCN1	1320
46	C[C@@H]1CN(c2cc(C(=O)Nc3ccc4c(c3)-c3c(c(C(N)=O)nn3-c3ccc(F)cc3)CC4)c(Cl)cn2)C[C@H](C)N1	8600
45	C[C@H]1CN(c2cc(C(=O)Nc3ccc4c(c3)-c3c(c(C(N)=O)nn3-c3ccc(F)cc3)CC4)c(Cl)cn2)CCN1C	1310
70	CN(C)CCNc1cc(C(=O)Nc2ccc3c(c2)-c2c(c(C(N)=O)nn2-c2ccc(F)cc2)CC3)c(Cl)cn1	4720
40	NC(=O)c1nn(-c2ccc3c(c2)OCO3)c2c1CCc1ccc(NC(=O)c3cc(N4CCNCC4)ncc3Cl)cc1-2	1860
29	CN1CCCN(c2cc(C(=O)Nc3ccc4c(c3)-c3c(c(C(N)=O)nn3-c3ccc(F)cc3)CC4)c(Cl)cn2)CC1	2360
10	NC(=O)c1nn(-c2ccc(F)cc2)c2c1CCc1ccc(NC(=O)c3cc(N4CCNCC4)ncc3Cl)cc1-2	2470
